In data set [1] the target is α1β3γ2 GABAA receptors (agonist site) (Homo sapiens, UniProt P14867+P18507+P28472). Kind of data set: Modulation of [3H]muscimol binding to GABAA receptor membranes from HEK293 cells.
Data set [2] has as its target T1, Torpedo nACh receptor (Tetronarce californica, UniProt P02710+P02712+P02714+P02718). Description: Inhibition of ACh-elicited currents of Torpedo nACh receptors in Xenopus oocytes. Format: cell-based. Conditions: 10 μM ACh (~EC20). The gist of the method:
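Two-electrode voltage clamp at room temperature on Xenopus oocytes. Oocytes were injected with ~25 ng Torpedo subunit cRNA at 2α:1β:1γ:1δ, clamped at −50 mV and perfused with ND96 (pH 7.5) at ~2 mL/min. 10 μM ACh was applied, then ACh plus rising test compound (10 mM DMSO stock diluted in ND96). Applications lasted 15–20 s with ~3 min washes. Currents were normalized to ACh alone and fit to a logistic equation; 3 oocytes.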

Data set [3] can be described thus: Octanol/water partition coefficient by HPLC. Format: physicochemical. Conditions: estimated by HPLC of both phases.
The target in data set [4] is human α1β2γ2L GABAA receptor (Homo sapiens, UniProt P14867+P18507+P47870). Description: Two electrode voltage clamp of GABAA receptor currents in Xenopus oocytes. The data set is classed as cell-based. To be noted: for Imax of GABA current enhancement / nH of GABA current enhancement: 3 μM GABA (~EC5); for nH of GABA concentration response curve in the presence of drug: 6 μM 6; for nH of GABA concentration response curve in the presence of drug / Shift in GABA dose response curve to the left: 4.4 μM propofol; for Shift in GABA dose response curve to the left: twice the tadpole anesthesia EC50: 6 μM 6. On the technique in general: Two-electrode voltage clamp is typically applied to oocytes expressing channels or transporters.

The target of data set [5] is α1β3γ2 GABAA receptors (benzodiazepine site) (Homo sapiens, UniProt P14867+P18507+P28472). Format: binding. To be noted: for Enhancement of specific [3H]flunitrazepam binding: maximal effect; for effect on [3H]flunitrazepam binding above 40 μM: above 40 μM up to 400 μM.
In data set [6] the test system is Xenopus laevis tadpoles. Kind of data set: General anesthetic potency, loss of righting reflexes. The data set is classed as in vivo. Conditions: recovery in fresh solution overnight.
Data set [7] in a line: Stability in aqueous buffer at 4°C. Format: physicochemical. To be noted: 0.01M Tris/HCl pH 7.4, concentration close to saturation. The gist of the method: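 Excess test compound was stirred 24 h in 0.01 M Tris/HCl, pH 7.4, and centrifuged at 10,000g to give a near-saturated solution. This was stored at 4°C and monitored over time by reverse-phase HPLC (acetonitrile elution).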

Data set [8] has as its target T1, Torpedo nACh receptor. Kind of data set: Photoincorporation of [3H]6 into nACh receptor-rich Torpedo membranes. Format: binding. To be noted: for effect on nACh receptor subunit photolabeling by [3H]6: absence of agonist (resting state), 100 μM drug. The gist of the method:
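Electric-organ membranes were held at 2 mg protein/mL in Torpedo saline (pH 7.0) with 1 mM oxidized glutathione. Aliquots (160 pmol ACh sites) were equilibrated 30 min with 1.7 μM tritiated test compound (12 Ci/mmol), alone or with 100 μM tetracaine, 100 μM phencyclidine, 300 μM parent anesthetic and/or 1 mM carbamylcholine. Samples were UV-irradiated (365 nm) on ice for 30 min, then run on SDS-PAGE. Read-outs were fluorography (2 weeks) and scintillation counting of excised subunit bands.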

For data set [9], the system named is Xenopus laevis tadpoles. Conditions: read-out: General Anesthesia LoRR EC50, cited from earlier work.
The subject of the next data set is GABAA receptor. Conditions: cited from earlier work.
For data set [10] the following is noted: pure propofol in water; cited from earlier work.
[11] abbreviates: added to carbamylcholine-treated samples.

Each structure is given as a SMILES string. “Also recorded” adds a separate entry of the source. Read-outs that look alike come from different tables or passages of the source. Marks after values point to notes of the source that are not given here.

Chain of α1β3γ2 GABAA receptors (benzodiazepine site) (P14867 28-456): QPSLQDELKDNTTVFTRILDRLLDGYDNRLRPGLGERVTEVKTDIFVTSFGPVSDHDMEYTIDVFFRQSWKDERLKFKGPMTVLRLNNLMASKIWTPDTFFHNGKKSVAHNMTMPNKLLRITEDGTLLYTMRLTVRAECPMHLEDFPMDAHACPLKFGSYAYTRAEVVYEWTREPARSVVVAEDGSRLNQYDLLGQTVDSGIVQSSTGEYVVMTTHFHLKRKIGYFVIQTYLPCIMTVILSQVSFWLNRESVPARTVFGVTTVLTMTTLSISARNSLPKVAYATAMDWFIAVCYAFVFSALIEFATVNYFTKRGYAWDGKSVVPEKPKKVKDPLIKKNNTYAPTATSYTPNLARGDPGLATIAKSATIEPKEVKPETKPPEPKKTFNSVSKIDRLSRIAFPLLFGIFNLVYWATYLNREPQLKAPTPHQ
Chain of α1β3γ2 GABAA receptors (benzodiazepine site) (P28472 26-473): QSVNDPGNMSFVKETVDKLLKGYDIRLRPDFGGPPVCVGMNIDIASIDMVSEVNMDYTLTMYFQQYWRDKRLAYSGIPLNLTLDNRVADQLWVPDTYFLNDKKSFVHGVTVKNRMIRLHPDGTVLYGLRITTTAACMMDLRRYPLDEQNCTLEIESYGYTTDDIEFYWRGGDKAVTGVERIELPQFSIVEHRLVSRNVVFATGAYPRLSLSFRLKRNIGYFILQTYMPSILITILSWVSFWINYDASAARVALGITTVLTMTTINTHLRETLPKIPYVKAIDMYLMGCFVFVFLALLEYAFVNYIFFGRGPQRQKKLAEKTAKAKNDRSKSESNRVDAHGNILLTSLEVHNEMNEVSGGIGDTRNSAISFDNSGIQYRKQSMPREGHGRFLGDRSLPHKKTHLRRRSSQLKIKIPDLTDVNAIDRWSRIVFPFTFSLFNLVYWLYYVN
Chain of α1β3γ2 GABAA receptors (benzodiazepine site) (P18507 40-475): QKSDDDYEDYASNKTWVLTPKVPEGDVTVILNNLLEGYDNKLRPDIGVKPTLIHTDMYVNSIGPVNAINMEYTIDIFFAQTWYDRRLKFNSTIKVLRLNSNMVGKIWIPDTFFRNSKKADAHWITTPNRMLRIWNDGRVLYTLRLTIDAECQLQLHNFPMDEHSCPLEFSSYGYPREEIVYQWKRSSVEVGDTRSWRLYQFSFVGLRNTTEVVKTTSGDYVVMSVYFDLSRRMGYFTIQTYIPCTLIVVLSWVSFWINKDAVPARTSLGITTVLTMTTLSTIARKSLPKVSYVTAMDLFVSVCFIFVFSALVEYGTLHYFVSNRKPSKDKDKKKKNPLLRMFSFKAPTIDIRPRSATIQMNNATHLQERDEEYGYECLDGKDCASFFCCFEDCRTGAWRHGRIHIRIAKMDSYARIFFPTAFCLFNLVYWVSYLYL
Chain of human α1β2γ2L GABAA receptor (P14867 28-456): as the sequence (P14867 28-456) above
Chain of human α1β2γ2L GABAA receptor (P47870 25-512 limits assumed): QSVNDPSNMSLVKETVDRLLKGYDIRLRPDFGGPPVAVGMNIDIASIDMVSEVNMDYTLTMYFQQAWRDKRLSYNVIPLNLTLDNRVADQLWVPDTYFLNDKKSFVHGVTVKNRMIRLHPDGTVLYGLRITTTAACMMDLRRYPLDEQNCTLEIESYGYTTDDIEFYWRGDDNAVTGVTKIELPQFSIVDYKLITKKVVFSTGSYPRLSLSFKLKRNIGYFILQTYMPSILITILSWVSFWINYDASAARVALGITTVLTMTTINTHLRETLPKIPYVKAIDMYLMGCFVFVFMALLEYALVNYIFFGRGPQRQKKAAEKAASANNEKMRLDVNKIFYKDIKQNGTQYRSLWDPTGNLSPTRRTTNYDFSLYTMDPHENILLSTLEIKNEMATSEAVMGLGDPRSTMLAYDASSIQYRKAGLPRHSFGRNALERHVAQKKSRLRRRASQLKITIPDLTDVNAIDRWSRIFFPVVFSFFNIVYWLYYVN
Chain of human α1β2γ2L GABAA receptor (P18507 40-475): as the sequence (P18507 40-475) above
Chain of α1β3γ2 GABAA receptors (agonist site) (P14867 28-456): as the sequence (P14867 28-456) above
Chain of α1β3γ2 GABAA receptors (agonist site) (P28472 26-473): as the sequence (P28472 26-473) above
Chain of α1β3γ2 GABAA receptors (agonist site) (P18507 40-475): as the sequence (P18507 40-475) above
T1 sequence (P02710 25-461): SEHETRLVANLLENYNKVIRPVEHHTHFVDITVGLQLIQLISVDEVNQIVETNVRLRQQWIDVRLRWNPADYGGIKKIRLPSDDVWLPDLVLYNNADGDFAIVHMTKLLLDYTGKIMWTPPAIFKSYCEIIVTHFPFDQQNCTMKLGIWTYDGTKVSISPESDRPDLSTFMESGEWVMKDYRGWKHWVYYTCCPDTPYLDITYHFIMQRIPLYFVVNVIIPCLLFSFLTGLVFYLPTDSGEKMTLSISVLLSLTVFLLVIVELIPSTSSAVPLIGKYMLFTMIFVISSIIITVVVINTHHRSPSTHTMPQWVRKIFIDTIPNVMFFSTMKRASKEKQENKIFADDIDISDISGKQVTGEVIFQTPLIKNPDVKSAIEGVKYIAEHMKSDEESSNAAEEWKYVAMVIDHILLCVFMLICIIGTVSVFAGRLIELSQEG
T1 sequence (P02712 25-493): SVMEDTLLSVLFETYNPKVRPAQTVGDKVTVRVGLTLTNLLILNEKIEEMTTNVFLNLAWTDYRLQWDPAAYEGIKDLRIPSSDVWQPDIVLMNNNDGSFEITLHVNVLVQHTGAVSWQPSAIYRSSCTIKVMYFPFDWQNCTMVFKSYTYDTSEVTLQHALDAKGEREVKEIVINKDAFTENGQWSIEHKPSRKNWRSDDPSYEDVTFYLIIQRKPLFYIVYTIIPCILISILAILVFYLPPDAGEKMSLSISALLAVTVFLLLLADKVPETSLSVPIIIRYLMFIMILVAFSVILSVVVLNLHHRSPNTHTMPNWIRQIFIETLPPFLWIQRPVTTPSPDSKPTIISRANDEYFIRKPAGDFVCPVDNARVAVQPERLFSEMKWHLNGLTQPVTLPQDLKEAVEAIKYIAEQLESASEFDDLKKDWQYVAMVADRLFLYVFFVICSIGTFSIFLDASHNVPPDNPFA
T1 sequence (P02714 18-506): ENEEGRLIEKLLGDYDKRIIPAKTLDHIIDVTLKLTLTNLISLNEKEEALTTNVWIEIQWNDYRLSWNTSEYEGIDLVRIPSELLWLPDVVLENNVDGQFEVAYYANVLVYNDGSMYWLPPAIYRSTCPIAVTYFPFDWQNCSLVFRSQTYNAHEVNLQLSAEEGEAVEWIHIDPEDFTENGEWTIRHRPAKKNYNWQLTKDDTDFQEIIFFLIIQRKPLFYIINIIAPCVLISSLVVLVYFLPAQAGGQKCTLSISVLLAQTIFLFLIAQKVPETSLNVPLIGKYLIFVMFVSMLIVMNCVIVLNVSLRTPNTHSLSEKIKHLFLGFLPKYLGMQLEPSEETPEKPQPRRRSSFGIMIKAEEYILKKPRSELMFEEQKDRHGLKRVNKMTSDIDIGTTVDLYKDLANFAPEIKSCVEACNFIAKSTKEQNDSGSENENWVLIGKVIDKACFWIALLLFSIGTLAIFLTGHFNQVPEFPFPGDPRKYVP
T1 sequence (P02718 22-522): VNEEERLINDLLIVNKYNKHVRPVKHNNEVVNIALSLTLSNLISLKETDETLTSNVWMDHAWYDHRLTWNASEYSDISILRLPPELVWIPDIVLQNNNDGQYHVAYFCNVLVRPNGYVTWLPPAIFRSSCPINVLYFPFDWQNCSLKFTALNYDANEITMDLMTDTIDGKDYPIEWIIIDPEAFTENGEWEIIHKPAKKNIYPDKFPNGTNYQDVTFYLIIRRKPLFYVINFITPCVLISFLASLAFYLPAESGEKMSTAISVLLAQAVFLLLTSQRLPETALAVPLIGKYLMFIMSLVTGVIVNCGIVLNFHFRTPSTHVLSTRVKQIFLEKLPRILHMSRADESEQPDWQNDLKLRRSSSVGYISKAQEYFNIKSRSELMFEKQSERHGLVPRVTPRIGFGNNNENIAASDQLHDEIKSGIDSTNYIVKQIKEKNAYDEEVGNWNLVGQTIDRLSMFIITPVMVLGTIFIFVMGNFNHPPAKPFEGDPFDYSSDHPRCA

What is called EC50 is the midpoint of the concentration-response curve. With `CC(C)c1cc(CCCC2(C)N=N2)cc(C(C)C)c1O` [Compound 6, 2,6-Diisopropyl-4-[3-(3-methyl-3H-diazirin-3-yl)-propyl]-phenol], the EC50 in data set [1] was ~0.5 µM. The “nH of ACh current inhibition” value on Torpedo nACh receptor [2] is recorded as 0.9 ± 0.2. Besides, the octanol/water partition coefficient in data set [3] was 15,600 ± 1200. Also, in [4], the “Imax of GABA current enhancement” value was determined as 22 ± 6%, the “nH of GABA current enhancement” value was 1.4 ± 1.3, the “nH of GABA concentration response curve in the presence of drug” value came out at 0.9 ± 0.2 and the “Shift in GABA dose response curve to the left” value is 9 ^a fold. For the same compound, in data set [5], the EC50 is ~0.5 µM and the “effect on [3H]flunitrazepam binding above 40 μM” value was “caused no further change”. In addition, the “Enhancement of specific [3H]flunitrazepam binding” value in data set [5] (1.5 nM [3H]flunitrazepam) is ~ 150%. In the data set on Xenopus laevis tadpoles [6], the reversibility of anesthesia entry is “reversible”. For the same compound, in data set [7], the “time stable in buffer” value is “at least 2.5 days”.

Turning to `CC(C)c1cc(CCCC2(C)N=N2)cc(C(C)C)c1O` [[^3H]6, ^3H-2,6-Diisopropyl-4-[3-(3-methyl-3H-diazirin-3-yl)-propyl]-phenol], at Torpedo nACh receptor [8] (1.7 μM [3H]6), the “carbamylcholine-enhanced 3H photoincorporation in nACh receptor α-subunit” value was 3000 cpm. In addition, the “fraction of nACh receptor α-subunits photolabeled” value at Torpedo nACh receptor [8] (1.7 μM [3H]6, carbamylcholine-enhanced) is given as 0.2%.

With `CC(C)c1ccc(C2(C(F)(F)F)N=N2)cc1O` [m-TFD-propofol, 2-isopropyl-5-[3-(trifluoromethyl)-3H-diazirin-3-yl]phenol], the EC50 in the data set with Xenopus laevis tadpoles [9] (ref Hall et al, 2010 [13]) was 3.1 µM. The Direct activation entry in the data set with GABAA receptor (m-TFD-propofol at 30 μM, ref Hall et al, 2010 [13]) was “no direct agonist activity”.

On to `c1ccc(C2(N3CCCCC3)CCCCC2)cc1` [phencyclidine], for which the “effect on nACh receptor subunit photolabeling by [3H]6” value at Torpedo nACh receptor [8] is listed as “little effect”. Moreover, the “additional decrease of [3H]6 photoincorporation” value at Torpedo nACh receptor [8] (setting [11]) is ~ 20%.

On to `CC(C)c1cccc(C(C)C)c1O` [propofol, 2,6-diisopropylphenol], for which the “saturated concentration in water” value in data set [10] is 1 ± 0.02 mM. Besides, the “Enhancement of [3H]muscimol binding” value in [1] (3 nM [3H]muscimol) came to 2.4x ^a. Also, the “effect on [3H]muscimol binding above 30 μM” value in [1] (above 30 μM) is “caused a sharp decrease in binding”. For the same compound, the EC50 with Xenopus laevis tadpoles [9] (ref Hall et al, 2010 [13]) is 2.8 µM. Further, the EC50 in the data set with Xenopus laevis tadpoles [9] (ref Krasowski et al, 2001 [2]) is 1.9 µM. At Torpedo nACh receptor [2], the “nH of ACh current inhibition” value is recorded as 0.8 ± 0.1. In [4], the “Imax of GABA current enhancement” value is 16 ± 3%, the “nH of GABA current enhancement” value is 1.7 ± 1.2, the “nH of GABA concentration response curve in the presence of drug” value is 1.1 ± 0.3 and the “Shift in GABA dose response curve to the left” value is reported as 11 ^a fold. For the same compound, the “Direct activation, current as % of maximal GABA response” value in data set [4] (absence of GABA) is reported as 30–50%. Moreover, in [5] (1.5 nM [3H]flunitrazepam), the “Enhancement of [3H]flunitrazepam binding” value stood at 2x ^a and the “Enhancement of specific [3H]flunitrazepam binding” value is ~ 200%. Also, in data set [5], the “effect on [3H]flunitrazepam binding above 40 μM” value is recorded as “caused a rapid decrease in binding”. Further, the “Direct activation, currents as % of the maximal GABA response” value in the data set with GABAA receptor (propofol alone) is recorded as 30 – 70%. Further, in the data set on GABAA receptor (ref Krasowski et al, 2001 [2]), the Direct activation is 67%. The “additional increase of [3H]6 photoincorporation” value at Torpedo nACh receptor [8] (setting [11]) is reported as ~ 20%.

With `CCCCNc1ccc(C(=O)OCCN(C)C)cc1` [tetracaine], at Torpedo nACh receptor [8], the “effect on nACh receptor subunit photolabeling by [3H]6” value is “little effect; also recorded: no effect”.

(Values after PMC3580944 (Journal of medicinal chemistry, 2011).)
